From publication PMC3466776 (Biochemistry, 2012)

What was measured:
[1] = read-out: Kd for Ca^2+; cited from earlier work
CaMWT = CaMWT (Rattus norvegicus, UniProt P0DP29); test: Stopped-flow Ca^2+ dissociation kinetics of CaMWT; format: binding; details: for number of Ca^2+ ions released, phase 1, CaMWT / number of Ca^2+ ions released, phase 2, CaMWT: 0.03 relative amplitude = one Ca^2+ ion; for amplitude 1 (relative quin-2 fluorescence change), CaMWT: as koff1, CaMWT; for amplitude 1 (relative quin-2 fluorescence change), CaMWT / amplitude 2 (relative quin-2 fluorescence change), CaMWT: mean ± SD of 3-8 experiments; for amplitude 2 (relative quin-2 fluorescence change), CaMWT: as koff2, CaMWT
Procedure, shortened: (§1)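 Rat His-CaM (2 μM) with 20 μM CaCl2, alone or with 2 μM synthetic AC1 or AC8 CaMBD peptide, is mixed 1:1 with 150 μM quin-2. These are pre-mix concentrations. Buffer is 20 mM MOPS pH 7.4, 100 mM KCl, 1 mM MgCl2, at 22 °C. Quin-2 fluorescence is read with excitation at 334 nm and a 405 nm cutoff filter. Five to eight runs are averaged and fit single- or double-exponentially. A relative amplitude of 0.03 equals one Ca2+. Values are mean ± SD of ≥3 averages.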

CaM34 = CaM34 (Rattus norvegicus, UniProt P0DP29, D130A/D94A); test: Stopped-flow Ca^2+ dissociation kinetics of CaM34; format: binding; details: mean ± SD of 3-8 experiments; for amplitude 2 (relative quin-2 fluorescence change), CaM34: as koff2, CaM34, 22 °C
Procedure, shortened: as §1

CaM12 = CaM12 (Rattus norvegicus, UniProt P0DP29, D21A/D57A); test: Stopped-flow Ca^2+ dissociation kinetics of CaM12; format: binding; details: for amplitude 1 (relative quin-2 fluorescence change), CaM12: as koff1, CaM12, 22 °C; for amplitude 1 (relative quin-2 fluorescence change), CaM12 / amplitude 2 (relative quin-2 fluorescence change), CaM12: mean ± SD of 3-8 experiments; for amplitude 2 (relative quin-2 fluorescence change), CaM12: as koff2, CaM12, 22 °C
Procedure, shortened: as §1

[2] = CaM12 with peptide, single-exponential fit, 22 °C, n = 3

Row | Compound | Kd [1] | number of Ca^2+ ions released, phase 1, CaMWT (CaMWT; 22 °C) | number of Ca^2+ ions released, phase 2, CaMWT (CaMWT; 22 °C) | total Ca^2+ released in measurable phases, CaMWT (CaMWT; CaMWT with peptide, 22 °C) | amplitude 1 (relative quin-2 fluorescence change), CaMWT (CaMWT; 22 °C) | amplitude 2 (relative quin-2 fluorescence change), CaMWT (CaMWT; 22 °C) | amplitude 2 (relative quin-2 fluorescence change), CaM34 (CaM34) | amplitude 1 (relative quin-2 fluorescence change), CaM12 (CaM12) | amplitude 2 (relative quin-2 fluorescence change), CaM12 (CaM12) | total relative amplitude, CaMWT (CaMWT; CaMWT with peptide, 22 °C) | reduction of Ca^2+ dissociation speed, C-lobe (CaMWT; if slower release from both lobes, C-lobe) | reduction of Ca^2+ dissociation speed, N-lobe (CaMWT; if slower release from both lobes, N-lobe) | amplitude 1 (relative quin-2 fluorescence change), CaM34 (CaM34; as koff1, CaM34, 22 °C) | amplitude, single-exponential fit, CaM12 (CaM12; [2]) | rate constant, single-exponential fit, CaM12 (CaM12; [2])
1 | COc1cc(N(CC(=O)O)CC(=O)O)c2nc(COc3cc(C)ccc3N(CC(=O)O)CC(=O)O)ccc2c1 [quin-2] | ~60 nM | – | – | – | – | – | – | – | – | – | – | – | – | – | –
2 | IKPAKRMKFKTVCYLLVQLMHCRKMFKA [AC1-C1b] | – | 2 | 1 | 3 mol | 0.053 ± 0.001 | 0.024 ± 0.006 | 0.032 ± 0.007 | 0.022 ± 0.010 | 0.012 ± 0.003 | – | – | – | – | – | –
3 | GSRPQRLLWQTAVRHITEQRFIHGH [AC8-Nt] | – | 1 | 1 | 2 mol | 0.029 ± 0.008 | 0.027 ± 0.007 | 0.027 ± 0.004 | 0.017 ± 0.002 | 0.022 ± 0.06 | – | – | – | – | – | –
4 | YSLAAVVLGLVQSLNRQRQKQLLNE [AC8-C2b] | – | 2 | 2 | four | 0.054 ± 0.006 | 0.053 ± 0.010 | – | 0.043 ± 0.007 | 0.021 ± 0.001 | ~0.12 | 5 fold | > 60 fold | 0.049 ± 0.006 | 0.054 ± 0.004 | 7.0 ± 1.3 s^–1
